According to ChEMBL document CHEMBL5058577, “EUbOPEN Chemogenomics Library 2 (Multiplex)” (2022):

System: Fibroblast
Test: Multiplex assay against human fibroblast
Format: toxicity, cell-based
Procedure, shortened: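 Values for tubulin, mitochondrial-mass and membrane-permeability phenotypes are per cents of cells with healthy nuclei. These cells were identified by CellPathfinder machine-learning gating of live cells that had been stained at seeding with Hoechst33342, BioTracker Green Microtubule Cytoskeleton Dye, MitoTracker Red and Annexin V Alexa Fluor 680 and imaged on a CQ1 microscope at 37°C and 5% CO2 after compound addition. The gating first set Hoechst high-intensity objects apart from normal cells, then split normal cells into healthy, pyknosed or fragmented nuclei, and pyknosed cells into mitotic or apoptotic.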

[1] = 12 h, 1 µM, compound concentration 1 uM, replicate 1
[2] = 12 h, 1 µM, compound concentration 1 uM, replicate 2
[3] = 12 h, 10 µM, compound concentration 10 uM, replicate 1
[4] = 12 h, 10 µM, compound concentration 10 uM, replicate 2
[5] = 24 h, 1 µM, compound concentration 1 uM, replicate 1
[6] = 24 h, 1 µM, compound concentration 1 uM, replicate 2
[7] = 24 h, 10 µM, compound concentration 10 uM, replicate 1
[8] = 24 h, 10 µM, compound concentration 10 uM, replicate 2
[9] = 48 h, 1 µM, compound concentration 1 uM, replicate 1
[10] = 48 h, 1 µM, compound concentration 1 uM, replicate 2
[11] = 48 h, 10 µM, compound concentration 10 uM, replicate 1
[12] = 48 h, 10 µM, compound concentration 10 uM, replicate 2

COCCCN1CCC(NC(=O)c2cc(Cl)c(N)c3c2OCC3)CC1 [PRUCALOPRIDE]
Population Apoptotic (%) [1]: 33%
Population Fragmented Nuclei (%) [1]: 20%
Population Healthy Nuclei (%) [1]: 62%
Population Hoechst High Intensity Objects (%) [1]: 3%
Population Membrane Permeable-Phenotype (%) [1]: 0%
Population Mitochondria Different-Phenotype (%) [1]: 3%
Population Mitotic Cells (%) [1]: 66%
Population Normal (%) [1]: 96%
Population Pyknosed Nuclei (%) [1]: 16%
Population Tubulin-Different-Phenotype (%) [1]: 30%
Total Cell Count [1]: 132
Population Apoptotic (%) [2]: 48%
Population Fragmented Nuclei (%) [2]: 31%
Population Healthy Nuclei (%) [2]: 48%
Population Hoechst High Intensity Objects (%) [2]: 4%
Population Membrane Permeable-Phenotype (%) [2]: 5%
Population Mitochondria Different-Phenotype (%) [2]: 8%
Population Mitotic Cells (%) [2]: 52%
Population Normal (%) [2]: 95%
Population Pyknosed Nuclei (%) [2]: 20%
Population Tubulin-Different-Phenotype (%) [2]: 51%
Total Cell Count [2]: 130
Population Apoptotic (%) [3]: 30%
Population Fragmented Nuclei (%) [3]: 12%
Population Healthy Nuclei (%) [3]: 66%
Population Hoechst High Intensity Objects (%) [3]: 0%
Population Membrane Permeable-Phenotype (%) [3]: 1%
Population Mitochondria Different-Phenotype (%) [3]: 7%
Population Mitotic Cells (%) [3]: 70%
Population Normal (%) [3]: 99%
Population Pyknosed Nuclei (%) [3]: 20%
Population Tubulin-Different-Phenotype (%) [3]: 31%
Total Cell Count [3]: 144
Population Apoptotic (%) [4]: 35%
Population Fragmented Nuclei (%) [4]: 28%
Population Healthy Nuclei (%) [4]: 46%
Population Hoechst High Intensity Objects (%) [4]: 11%
Population Membrane Permeable-Phenotype (%) [4]: 7%
Population Mitochondria Different-Phenotype (%) [4]: 3%
Population Mitotic Cells (%) [4]: 64%
Population Normal (%) [4]: 88%
Population Pyknosed Nuclei (%) [4]: 25%
Population Tubulin-Different-Phenotype (%) [4]: 55%
Total Cell Count [4]: 153
Population Apoptotic (%) [5]: 48%
Population Fragmented Nuclei (%) [5]: 20%
Population Healthy Nuclei (%) [5]: 57%
Population Hoechst High Intensity Objects (%) [5]: 2%
Population Membrane Permeable-Phenotype (%) [5]: 0%
Population Mitochondria Different-Phenotype (%) [5]: 3%
Population Mitotic Cells (%) [5]: 51%
Population Normal (%) [5]: 97%
Population Pyknosed Nuclei (%) [5]: 21%
Population Tubulin-Different-Phenotype (%) [5]: 25%
Total Cell Count [5]: 136
Population Apoptotic (%) [6]: 72%
Population Fragmented Nuclei (%) [6]: 36%
Population Healthy Nuclei (%) [6]: 49%
Population Hoechst High Intensity Objects (%) [6]: 7%
Population Membrane Permeable-Phenotype (%) [6]: 7%
Population Mitochondria Different-Phenotype (%) [6]: 4%
Population Mitotic Cells (%) [6]: 27%
Population Normal (%) [6]: 92%
Population Pyknosed Nuclei (%) [6]: 14%
Population Tubulin-Different-Phenotype (%) [6]: 50%
Total Cell Count [6]: 138
Population Apoptotic (%) [7]: 63%
Population Fragmented Nuclei (%) [7]: 10%
Population Healthy Nuclei (%) [7]: 74%
Population Hoechst High Intensity Objects (%) [7]: 6%
Population Membrane Permeable-Phenotype (%) [7]: 1%
Population Mitochondria Different-Phenotype (%) [7]: 6%
Population Mitotic Cells (%) [7]: 36%
Population Normal (%) [7]: 93%
Population Pyknosed Nuclei (%) [7]: 15%
Population Tubulin-Different-Phenotype (%) [7]: 30%
Total Cell Count [7]: 128
Population Apoptotic (%) [8]: 30%
Population Fragmented Nuclei (%) [8]: 24%
Population Healthy Nuclei (%) [8]: 57%
Population Hoechst High Intensity Objects (%) [8]: 5%
Population Membrane Permeable-Phenotype (%) [8]: 11%
Population Mitochondria Different-Phenotype (%) [8]: 3%
Population Mitotic Cells (%) [8]: 69%
Population Normal (%) [8]: 94%
Population Pyknosed Nuclei (%) [8]: 18%
Population Tubulin-Different-Phenotype (%) [8]: 56%
Total Cell Count [8]: 148
Population Apoptotic (%) [9]: 50%
Population Fragmented Nuclei (%) [9]: 25%
Population Healthy Nuclei (%) [9]: 60%
Population Hoechst High Intensity Objects (%) [9]: 4%
Population Membrane Permeable-Phenotype (%) [9]: 2%
Population Mitochondria Different-Phenotype (%) [9]: 3%
Population Mitotic Cells (%) [9]: 50%
Population Normal (%) [9]: 95%
Population Pyknosed Nuclei (%) [9]: 14%
Population Tubulin-Different-Phenotype (%) [9]: 38%
Total Cell Count [9]: 146
Population Fragmented Nuclei (%) [10]: 36%
Population Healthy Nuclei (%) [10]: 49%
Population Hoechst High Intensity Objects (%) [10]: 2%
Population Membrane Permeable-Phenotype (%) [10]: 3%
Population Mitochondria Different-Phenotype (%) [10]: 6%
Population Normal (%) [10]: 97%
Population Pyknosed Nuclei (%) [10]: 13%
Population Tubulin-Different-Phenotype (%) [10]: 53%
Total Cell Count [10]: 132
Population Apoptotic (%) [11]: 64%
Population Fragmented Nuclei (%) [11]: 22%
Population Healthy Nuclei (%) [11]: 66%
Population Hoechst High Intensity Objects (%) [11]: 2%
Population Membrane Permeable-Phenotype (%) [11]: 1%
Population Mitochondria Different-Phenotype (%) [11]: 6%
Population Mitotic Cells (%) [11]: 35%
Population Normal (%) [11]: 97%
Population Pyknosed Nuclei (%) [11]: 10%
Population Tubulin-Different-Phenotype (%) [11]: 38%
Total Cell Count [11]: 136
Population Apoptotic (%) [12]: 62%
Population Fragmented Nuclei (%) [12]: 34%
Population Healthy Nuclei (%) [12]: 48%
Population Hoechst High Intensity Objects (%) [12]: 6%
Population Membrane Permeable-Phenotype (%) [12]: 7%
Population Mitochondria Different-Phenotype (%) [12]: 7%
Population Mitotic Cells (%) [12]: 37%
Population Normal (%) [12]: 93%
Population Pyknosed Nuclei (%) [12]: 17%
Population Tubulin-Different-Phenotype (%) [12]: 57%
Total Cell Count [12]: 146
